In article PMC2585546 (Bioorganic & medicinal chemistry, 2008):

What was measured:
RNA A [1] = assay: Thiazole orange fluorescent intercalator displacement; assay type: binding; details: read-out: Dissociation constants (FID); apparent KD from IC50, competitive model; 50 mM Bis-Tris·HCl pH 7.0, 100 mM NaCl, 10 mM MgCl2, 50 nM thiazole orange, 100 nM RNA A, 25 °C; average of three independent measurements ± SD
RNA A [2] = assay: Thiazole orange fluorescence enhancement on RNA binding
RNA B = assay: Thiazole orange fluorescence enhancement on RNA binding; parameters: species or system human; details: thiazole orange 2.6 µM, RNA 2 µM
Outline: (§1)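 Fold rise in thiazole orange fluorescence, with the dye at 2.6 µM and each RNA at 2 µM. RNA A is an in vitro selected aptamer stem-loop, used as supplied. RNA B (human pre-miRNA 23b sequence) and control stem-loop RNA C were 2'-ACE-deprotected (100 mM acetic acid, TEMED to pH 3.8, 60 °C, 30 min), phenol/chloroform-extracted, ethanol-precipitated and kept in water at −20 °C.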

RNA C = assay: as above; details: thiazole orange 2.6 µM, RNA 2 µM
Outline: as §1

Kd (RNA A [1]) [µM] | Fold stimulation of thiazole orange fluorescence by RNA A (RNA A [2]; thiazole orange 50 nM, RNA A 100 nM) [fold] | Fold enhancement of thiazole orange fluorescence by RNA A (RNA A [2]; thiazole orange 2.6 µM, RNA 2 µM) [fold] | Fold enhancement of thiazole orange fluorescence by RNA B (RNA B) [fold] | Fold enhancement of thiazole orange fluorescence by control RNA C (RNA C) [fold] | Structure (SMILES)
> 60 | – | – | – | – | NC[C@@H]1O[C@H](O[C@H]2[C@@H](O)[C@H](O[C@H]3[C@@H](O)[C@H](N)C[C@H](N)[C@H]3O[C@H]3O[C@H](CN)[C@@H](O)[C@H](O)[C@H]3N)O[C@@H]2CO)[C@H](N)[C@@H](O)[C@@H]1O [compound 7, neomycin]
> 100 | – | – | – | – | NC[C@H]1O[C@H](O[C@H]2[C@H](O)[C@@H](O[C@H]3O[C@H](CO)[C@@H](O)[C@H](N)[C@H]3O)[C@H](N)C[C@@H]2N)[C@H](O)[C@@H](O)[C@@H]1O [compound 8, kanamycin]
– | ~20 | 2308 | 977 | 96 | CN1C(=Cc2cc[n+](C)c3ccccc23)Sc2ccccc21 [thiazole orange]
